Assays:
RPMI-8226 [1] = experiment: Antitumor activity against human RPMI8226 cells assessed as cell viability at 1 uM after 24 hrs by MTT assay relative to control; assay type: functional; conditions: RPMI-8226, 24 h, read-out: Activity
How it was run: (§1)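 RPMI 8226 peripheral blood myeloma cells were treated with 1, 50 or 100 µM compound (DMSO stock diluted into medium) for 24 h. Viability was measured by MTT reduction (SDI test), with solubilized formazan read at 570 nm. Results are % of medium-alone control, mean SD of at least three independent measurements.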

RPMI-8226 [2] = experiment: Antitumor activity against human RPMI8226 cells assessed as cell viability at 100 uM after 24 hrs by MTT assay relative to control; assay type: functional; conditions: RPMI-8226, 24 h, read-out: Activity; how it was run: as §1
[3] = Cytotoxicity against human HSF cells assessed as cell viability at 1 uM after 24 hrs by MTT assay relative to control; assay type: cell-based; conditions: read-out: Activity
How it was run: (§2)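 Primary skin fibroblasts were obtained by trypsinizing a healthy forearm skin fragment and grown in DMEM with 10% FBS, penicillin and streptomycin at 37 °C, 5% CO2. Cells were plated at 1 × 10⁵ per well to confluence, then exposed for 24 h to 1, 50 or 100 µM compound diluted from DMSO. MTT viability was read at 570 nm as % of medium control, mean SD of at least three independent measurements.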

[4] = Cytotoxicity against human HSF cells assessed as cell viability at 50 uM after 24 hrs by MTT assay relative to control; assay type: cell-based; conditions: read-out: Activity; how it was run: as §2
RPMI-8226 [5] = experiment: Antitumor activity against human RPMI8226 cells assessed as cell viability at 50 uM after 24 hrs by MTT assay relative to control; assay type: functional; conditions: RPMI-8226, 24 h, read-out: Activity; how it was run: as §1
[6] = Cytotoxicity against human HSF cells assessed as cell viability at 100 uM after 24 hrs by MTT assay relative to control; assay type: cell-based; conditions: read-out: Activity; how it was run: as §2
[7] = Antimetastatic activity against human HeLaB cells assessed as inhibition of cell motility at 25 uM after 24 hrs relative to control; assay type: functional; set-up: scale not given: the % may be the effect or the level left
How it was run: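 HeLa B cervix carcinoma cells were exposed to 25 µM compound or to culture medium alone for 24 h in a wound-migration (cell motility) assay. Cells migrating into the wound area were scored, and motility was expressed as % of the medium-only control (100%).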

Row | Compound | viability at 1 µM (RPMI-8226 [1]) [%] | viability at 100 µM (RPMI-8226 [2]) [%] | viability at 24 h, 1 µM [3] [%] | viability at 24 h, 50 µM [4] [%] | viability at 50 µM (RPMI-8226 [5]) [%] | viability at 24 h, 100 µM [6] [%] | Activity [7] [%]
1 | O=c1c(-c2ccccc2)nnc2n1CCN2c1ccccc1Cl | 103 | 101 | 108 | 104 | 103 | 104 | 59
2 | O=c1c(-c2ccccc2)nnc2n1CCN2c1ccc(Cl)c(Cl)c1 | 108 | 58 | 93 | 48 | 69 | 47 | 90
3 | O=c1c(-c2ccccc2)nnc2n1CCN2c1cc(Cl)ccc1Cl | 109 | 41 | 87 | 31 | 43 | 17 | 103
4 | O=c1c(-c2ccccc2)nnc2n1CCN2c1ccc(Cl)cc1 | 101 | 39 | 104 | 96 | 56 | 102 | 50
5 | Cc1cccc(N2CCn3c2nnc(-c2ccccc2)c3=O)c1 | 107 | 71 | 100 | 94 | 79 | 88 | 68
6 | O=c1c(-c2ccccc2)nnc2n1CCN2c1cccc(Cl)c1 | 105 | 60 | 108 | 85 | 70 | 88 | 52
7 | COc1ccc(N2CCn3c2nnc(-c2ccccc2)c3=O)cc1 | 106 | 43 | 88 | 64 | 57 | 73 | 59

— ChEMBL document CHEMBL1155302, “Crystal structure, antitumour and antimetastatic activities of disubstituted fused 1,2,4-triazinones” (Bioorg Med Chem Lett, 2009)
